Results pooled from the literature.
Target: Serine/threonine-protein kinase PLK2 (PLK2, Homo sapiens, UniProt Q9NYY3)

| Structure (SMILES) | effect on | mode | method | tested at | measurement | result |
| --- | --- | --- | --- | --- | --- | --- |
| O=c1[nH]c2ccccc2n1C1CCN(Cc2ccc(-c3[nH]c4cc5ncnc5cc4nc3-c3ccccc3)cc2)CC1 | cell-free assay |  |  | 0.5 µM | remaining signal | 95.5% |
| Nc1ncc(-c2nc(N3CCOCC3)nc(N3CCOCC3)n2)c(C(F)F)n1 | binding |  | competition with immobilised ligand | 10 µM | remaining binding | 73% |
| Cc1nn(C)cc1-c1nc2c(N3CCN(Cc4ccc(Cl)cc4)CC3)c(Cl)cnc2[nH]1 | binding |  | competition with immobilised ligand | 1 µM | remaining binding | 93% |
| N#CC1(c2ccccn2)CCN(Cc2cc(C(=O)O)c(=O)n3ccccc23)CC1 | cell-free assay |  | competition with immobilised ligand | 1 µM | remaining binding | 80% |
| Cn1cc(-c2cccc(N3CCc4c(sc5c4CC(C)(C)C5)C3=O)c2CO)cc(Nc2ccncn2)c1=O | enzyme activity | inhibitor |  | 1 µM | inhibition | 21% |
| COc1ncccc1-c1cnn2ccc(N3CCN(C(=O)OC(C)C)CC3)nc12 | binding |  | competition with immobilised ligand | 1 µM | remaining binding | 96% |
| Cn1cncc1[C@@](O)(COc1ccc(C#N)cc1-c1ccc(OC(F)(F)F)cc1)c1ccc(C#N)cc1 | cell-free assay |  | competition with immobilised ligand | 1 µM | remaining binding | 86% |
| Cn1cc(-c2cc(F)cc(N3CCn4c(cc5c4CCCC5)C3=O)c2CO)cc(Nc2ccc(N3CCN(C4COC4)CC3)cn2)c1=O | enzyme activity | inhibitor |  | 0.1 µM | inhibition | 18% |
| CC(C)(C)c1cc(C=C(C#N)C#N)cc(Br)c1O | enzyme activity | inhibitor |  | 0.5 µM | remaining activity | 92.6% |
